The source made the active and inactive calls. The rule behind the calls is not given here.
Key:
Format in all cases: cell membranes
[1] = target: T1, Adenosine receptor A1 (Homo sapiens) (UniProt P30542); assay: Displacement of [3H]DPCPX from human adenosine A1 receptor expressed in CHO cell membrane at 1 uM and measured after 0.5 hrs by radioligand displacement assay
T1 sequence (whole entry): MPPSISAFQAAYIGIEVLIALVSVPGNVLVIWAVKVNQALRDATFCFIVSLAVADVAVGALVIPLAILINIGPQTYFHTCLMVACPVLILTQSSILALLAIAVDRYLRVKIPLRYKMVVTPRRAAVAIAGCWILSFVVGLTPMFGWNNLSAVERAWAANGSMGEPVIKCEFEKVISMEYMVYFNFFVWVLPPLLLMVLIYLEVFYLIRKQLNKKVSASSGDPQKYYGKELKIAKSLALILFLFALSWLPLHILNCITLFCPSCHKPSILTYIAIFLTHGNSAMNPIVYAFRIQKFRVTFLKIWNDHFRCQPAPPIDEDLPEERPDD

Adenosine receptor A2b [2] = target: T2, Adenosine receptor A2b (Homo sapiens, UniProt P29275); assay: Displacement of [3H]PSB-603 from human adenosine A2B receptor expressed in CHO cell membrane preincubated for 4 hrs followed by [3H]PSB-603 addition and measured after 0.5 hrs by radioligand displacement assay
T2 sequence (P29275 whole entry): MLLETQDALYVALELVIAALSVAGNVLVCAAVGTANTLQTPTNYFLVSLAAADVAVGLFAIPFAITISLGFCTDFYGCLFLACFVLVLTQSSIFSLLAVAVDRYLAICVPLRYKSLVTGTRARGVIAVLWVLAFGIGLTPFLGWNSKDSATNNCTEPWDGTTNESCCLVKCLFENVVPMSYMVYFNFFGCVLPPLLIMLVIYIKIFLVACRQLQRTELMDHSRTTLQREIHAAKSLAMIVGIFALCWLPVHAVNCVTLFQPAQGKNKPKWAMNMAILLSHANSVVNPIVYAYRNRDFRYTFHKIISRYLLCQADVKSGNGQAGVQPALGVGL

[3] = target: T3, Adenosine receptor A2b (Homo sapiens) (UniProt P29275); assay: Ratio of Ki for displacement of [3H]PSB-603 from human adenosine A2B receptor expressed in CHO cell membrane to Ki for displacement of [3H]PSB-603 from human adenosine A2B receptor expressed in CHO cell membrane preincubated for 4hrs
T3 sequence (whole entry): T2 sequence (P29275 whole entry)
In short: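 CHO-spap-hA2BAR membranes (30 µg protein) in 50 mM Tris-HCl pH 7.4 with 0.1% CHAPS. Nonspecific binding was set with 10 µM ZM241385. Filtration was followed by scintillation counting.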

[4] = target: T4, Adenosine receptor A3 (Homo sapiens) (UniProt P0DMS8); assay: Displacement of [3H]PSB-11 from human adenosine A3 receptor expressed in CHO cell membrane at 1 uM and measured after 0.5 hrs by radioligand displacement assay
T4 sequence (whole entry): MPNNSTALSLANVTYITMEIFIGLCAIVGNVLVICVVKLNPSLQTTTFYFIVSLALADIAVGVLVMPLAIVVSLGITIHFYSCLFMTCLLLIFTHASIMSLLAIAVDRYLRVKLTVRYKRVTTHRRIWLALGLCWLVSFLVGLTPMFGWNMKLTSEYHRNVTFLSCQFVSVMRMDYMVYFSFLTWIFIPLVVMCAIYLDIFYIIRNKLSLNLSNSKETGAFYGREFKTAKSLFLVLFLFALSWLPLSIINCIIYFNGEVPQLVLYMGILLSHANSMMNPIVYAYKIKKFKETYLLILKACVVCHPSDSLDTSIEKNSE

[5] = target: Adenosine receptor A2a (Homo sapiens) (UniProt P29274); assay: Displacement of [3H]ZM241385 from human adenosine A2A receptor expressed in HEK293 cell membrane at 1 uM and measured after 0.5 hrs by radioligand displacement assay
[6] = target: Adenosine receptor A2a (Homo sapiens) (UniProt P29274); assay: Displacement of [3H]ZM241385 from human adenosine A2A receptor expressed in HEK293 cell membrane at 1 uM preincubated for 4 hrs followed by [3H]ZM241385 addition and measured after 0.5 hrs by radioligand displacement assay; conditions: time 4.5 hrs
Adenosine receptor A2b [7] = target: T2, Adenosine receptor A2b; assay: Displacement of [3H]PSB-603 from human adenosine A2B receptor expressed in CHO cell membrane and measured after 0.5 hrs by radioligand displacement assay
[8] = target: T1, Adenosine receptor A1 (Homo sapiens); assay: Displacement of [3H]DPCPX from human adenosine A1 receptor expressed in CHO cell membrane at 1 uM preincubated for 4 hrs followed by [3H]DPCPX addition and measured after 0.5 hrs by radioligand displacement assay; conditions: time 4.5 hrs
[9] = target: T4, Adenosine receptor A3 (Homo sapiens); assay: Displacement of [3H]PSB-11 from human adenosine A3 receptor expressed in CHO cell membrane at 1 uM preincubated for 4 hrs followed by [3H]PSB-11 addition and measured after 0.5 hrs by radioligand displacement assay; conditions: time 4.5 hrs
[10] = target: T3, Adenosine receptor A2b (Homo sapiens); assay: Displacement of [3H]PSB-603 from human adenosine A2B receptor expressed in CHO cell membrane assessed as covalent adduct formation at 1 uM preincubated followed by 4 times washing treatment and then with [3H]PSB-603 exposure by radioligand displacement assay
In short: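 CHO-spap-hA2BAR membranes (80 µg protein) were shaken 2 h at 25 °C with ligand, added as a 1 µM solution, in 0.1% CHAPS/50 mM Tris-HCl pH 7.4. The washed set was pelleted, resuspended and shaken 10 min at 25 °C, repeated three times; an unwashed set was kept for comparison. Both sets then had [3H]PSB-603 (1.5 nM solution) added for 2 h at 25 °C, with nonspecific binding set by 10 µM ZM241385. Filtration, then scintillation counting.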

Adenosine receptor A2a (Homo sapiens), sequence (P29274 whole entry): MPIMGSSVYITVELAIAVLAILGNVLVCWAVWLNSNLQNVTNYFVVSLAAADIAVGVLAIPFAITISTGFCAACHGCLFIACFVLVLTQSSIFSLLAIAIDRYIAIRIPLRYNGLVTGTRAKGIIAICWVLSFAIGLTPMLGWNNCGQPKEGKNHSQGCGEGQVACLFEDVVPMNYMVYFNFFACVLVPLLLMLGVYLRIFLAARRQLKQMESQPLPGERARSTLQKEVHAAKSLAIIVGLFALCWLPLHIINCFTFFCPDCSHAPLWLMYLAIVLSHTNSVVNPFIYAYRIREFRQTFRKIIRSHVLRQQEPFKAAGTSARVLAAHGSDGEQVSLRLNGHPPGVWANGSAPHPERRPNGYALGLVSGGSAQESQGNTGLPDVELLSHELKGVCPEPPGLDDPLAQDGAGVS

Structure (SMILES) | Activity [1] [%] | Ki (Adenosine receptor A2b [2]) [nM] | Ratio Ki [3] | Activity [4] [%] | Activity [5] [%] | Activity [6] [%] | Ki (Adenosine receptor A2b [7]) [nM] | Activity [8] [%] | Activity [9] [%] | Activity [10]
CCCn1c(=O)c2[nH]c(-c3ccc(N=C=S)cc3)nc2n(CCC)c1=O | 77 | 3.24 | 7.7 | 48 | 40 | 39 | 24 | 92 | 96 | –
CCCn1c(=O)[nH]c2nc(-c3ccc(N=C=S)cc3)[nH]c2c1=O | 51 | 0.661 | 3.4 | 15 | 25 | 27 | 2.14 | 97 | 66 | –
CCCn1c(=O)[nH]c2nc(-c3cccc(S(=O)(=O)F)c3)[nH]c2c1=O | 6 | 13.2 | 10.2 | 14 | 20 | 6 | 132 | 36 | 10 | –
CCCn1c(=O)[nH]c2nc(-c3ccc(OS(=O)(=O)F)cc3)[nH]c2c1=O | 17 | 5.5 | 2.2 | 8 | 35 | 24 | 11.7 | 12 | 8 | Active
CCCn1c(=O)c2[nH]c(-c3ccc(OS(=O)(=O)F)cc3)nc2n(CCC)c1=O | 79 | 51.3 | 1 | 47 | 63 | 69 | 49 | 85 | 49 | –
CCCn1c(=O)c2[nH]c(-c3cccc(S(=O)(=O)F)c3)nc2n(CCC)c1=O | 52 | 158 | 7.1 | 30 | 19 | 23 | 955 | 61 | 43 | –
CCCn1c(=O)c2[nH]c(-c3cccc(N=C=S)c3)nc2n(CCC)c1=O | 73 | 49 | 19.3 | 89 | 47 | 34 | 617 | 96 | 100 | –
CCCn1c(=O)c2[nH]c(-c3ccc(S(=O)(=O)F)cc3)nc2n(CCC)c1=O | 61 | 2.4 | 27.3 | 12 | 54 | 55 | 60.3 | 69 | 5 | –
CCCn1c(=O)[nH]c2nc(-c3cccc(N=C=S)c3)[nH]c2c1=O | 7 | 2.82 | 74.3 | 58 | 0 | 6 | 110 | 16 | 95 | –
CCCn1c(=O)[nH]c2nc(-c3cccc(OS(=O)(=O)F)c3)[nH]c2c1=O | 6 | 70.8 | 1.6 | 14 | 2 | 0 | 141 | 1 | 5 | –
CCCn1c(=O)[nH]c2nc(-c3ccc(S(=O)(=O)F)cc3)[nH]c2c1=O | 29 | 0.676 | 12.1 | 7 | 52 | 43 | 7.94 | 41 | 9 | Active
CCCn1c(=O)c2[nH]c(-c3cccc(OS(=O)(=O)F)c3)nc2n(CCC)c1=O | 76 | 525 | 1.2 | 64 | 13 | 12 | 562 | 77 | 58 | –

— ChEMBL document CHEMBL5104156, “Development of subtype-selective covalent ligands for the adenosine A2B receptor by tuning the reactive group” (RSC Med Chem, 2022)
